Data as given in ChEMBL document CHEMBL4673340 (J Med Chem, 2020).

Assays:
[1] = Ratio of drug level in brain to plasma of C57BL/6 mouse brain at 10 mg/kg, po after 4 hrs; assay type: ADME, organism-based
In short: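 C57BL/6 mice were given 10 mg/kg po in 0.5% MC and sampled at 1, 2 and 4 h. Brain was homogenized in 3 volumes of saline, and brain and plasma were protein-precipitated with acetonitrile, then measured by LC-MS/MS. Brain (ng/g) was expressed as a percentage of plasma (ng/mL). Values are means of three mice.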

MDA-MB-436 = experiment: Antitumor activity against human MDA-MB-436 cells xenografted in BALB/c nude mouse assessed as inhibition of tumor growth at 1.6 to […], po BID for 28 days followed by treatment was interruption and monitored for additional 2 months; assay type: functional, organism-based; details: dose lower […], dose upper […], time 28.0 day
[2] = Drug level in C57BL/6 mouse plasma at 10 mg/kg, po after 4 hrs; assay type: ADME, organism-based
In short: (§1)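 C57BL/6 mice (n=3) dosed orally at 10 mg/kg in 0.5% MC. Plasma and brain are sampled at 1, 2 and 4 h. Brain is homogenized in 3 volumes of saline, then acetonitrile protein precipitation; plasma is likewise precipitated. Both are analysed by LC–MS/MS and reported as means.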

[3] = Drug level in C57BL/6 mouse plasma at 10 mg/kg, po after 2 hrs; assay type: ADME, organism-based; in short: as §1
[4] = target: Solute carrier organic anion transporter family member 1B3 (Homo sapiens, UniProt Q9NPD5); experiment: Inhibition of OATP1B3 (unknown origin)
Solute carrier organic anion transporter family member 1B3, sequence (Q9NPD5 whole entry): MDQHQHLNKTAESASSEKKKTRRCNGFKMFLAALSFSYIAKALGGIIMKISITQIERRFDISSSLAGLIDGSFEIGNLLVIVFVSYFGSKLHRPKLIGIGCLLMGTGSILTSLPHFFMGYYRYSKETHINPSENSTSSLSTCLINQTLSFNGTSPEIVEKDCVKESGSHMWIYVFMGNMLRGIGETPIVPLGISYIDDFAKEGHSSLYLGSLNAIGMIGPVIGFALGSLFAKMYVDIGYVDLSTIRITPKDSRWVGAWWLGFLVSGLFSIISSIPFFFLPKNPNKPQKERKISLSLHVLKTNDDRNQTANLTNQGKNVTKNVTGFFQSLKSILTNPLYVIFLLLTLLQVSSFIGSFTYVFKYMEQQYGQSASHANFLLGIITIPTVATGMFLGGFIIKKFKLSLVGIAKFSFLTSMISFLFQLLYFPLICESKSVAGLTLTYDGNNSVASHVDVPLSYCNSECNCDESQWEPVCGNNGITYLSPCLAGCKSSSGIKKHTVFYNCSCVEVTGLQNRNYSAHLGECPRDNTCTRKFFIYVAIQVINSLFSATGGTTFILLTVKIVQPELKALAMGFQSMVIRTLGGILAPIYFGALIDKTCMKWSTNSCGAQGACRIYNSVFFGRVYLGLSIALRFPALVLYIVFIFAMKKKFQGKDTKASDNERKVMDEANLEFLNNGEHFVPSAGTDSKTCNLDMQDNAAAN

[5] = target: Solute carrier family 22 member 6 (Homo sapiens, UniProt Q4U2R8); experiment: Inhibition of OAT1 (unknown origin)
Solute carrier family 22 member 6, sequence (Q4U2R8 whole entry): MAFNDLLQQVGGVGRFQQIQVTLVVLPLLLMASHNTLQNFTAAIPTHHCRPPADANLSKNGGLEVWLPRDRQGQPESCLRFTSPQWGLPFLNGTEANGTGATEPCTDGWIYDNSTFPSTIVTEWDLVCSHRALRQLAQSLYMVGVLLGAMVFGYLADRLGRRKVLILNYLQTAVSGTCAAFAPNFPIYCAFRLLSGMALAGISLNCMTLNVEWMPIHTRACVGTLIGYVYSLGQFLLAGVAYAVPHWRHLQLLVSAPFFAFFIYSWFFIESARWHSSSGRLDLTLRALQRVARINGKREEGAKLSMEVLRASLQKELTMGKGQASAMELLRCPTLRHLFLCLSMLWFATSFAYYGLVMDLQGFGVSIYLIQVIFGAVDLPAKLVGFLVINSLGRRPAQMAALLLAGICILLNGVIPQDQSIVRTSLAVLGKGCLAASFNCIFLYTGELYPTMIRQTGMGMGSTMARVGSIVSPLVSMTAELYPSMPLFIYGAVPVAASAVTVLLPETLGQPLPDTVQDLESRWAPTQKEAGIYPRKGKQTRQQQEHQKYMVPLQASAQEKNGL

[6] = target: Broad substrate specificity ATP-binding cassette transporter ABCG2 (Homo sapiens, UniProt Q9UNQ0); experiment: Inhibition of BCRP (unknown origin) up to 30 uM
Broad substrate specificity ATP-binding cassette transporter ABCG2, sequence (Q9UNQ0 whole entry): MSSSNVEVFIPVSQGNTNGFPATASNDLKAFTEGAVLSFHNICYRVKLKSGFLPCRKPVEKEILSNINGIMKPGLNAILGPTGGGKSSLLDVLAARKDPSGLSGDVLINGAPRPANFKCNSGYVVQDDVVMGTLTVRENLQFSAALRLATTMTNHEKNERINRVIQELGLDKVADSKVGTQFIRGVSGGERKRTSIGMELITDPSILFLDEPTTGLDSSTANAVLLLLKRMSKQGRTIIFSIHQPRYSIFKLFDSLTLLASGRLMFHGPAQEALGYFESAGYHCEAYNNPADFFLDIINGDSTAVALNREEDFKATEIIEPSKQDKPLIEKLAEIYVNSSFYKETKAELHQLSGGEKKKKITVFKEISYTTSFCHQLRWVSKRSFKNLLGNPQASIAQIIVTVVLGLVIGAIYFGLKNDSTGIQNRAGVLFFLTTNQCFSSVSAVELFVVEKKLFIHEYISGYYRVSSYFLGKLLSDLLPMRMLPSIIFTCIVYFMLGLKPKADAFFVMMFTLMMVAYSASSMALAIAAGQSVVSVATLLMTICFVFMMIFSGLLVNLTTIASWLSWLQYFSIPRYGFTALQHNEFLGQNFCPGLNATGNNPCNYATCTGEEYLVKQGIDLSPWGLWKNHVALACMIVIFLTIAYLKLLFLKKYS

[7] = target: Solute carrier organic anion transporter family member 1B1 (Homo sapiens, UniProt Q9Y6L6); experiment: Inhibition of OATP1B1 (unknown origin)
Solute carrier organic anion transporter family member 1B1, sequence (Q9Y6L6 whole entry): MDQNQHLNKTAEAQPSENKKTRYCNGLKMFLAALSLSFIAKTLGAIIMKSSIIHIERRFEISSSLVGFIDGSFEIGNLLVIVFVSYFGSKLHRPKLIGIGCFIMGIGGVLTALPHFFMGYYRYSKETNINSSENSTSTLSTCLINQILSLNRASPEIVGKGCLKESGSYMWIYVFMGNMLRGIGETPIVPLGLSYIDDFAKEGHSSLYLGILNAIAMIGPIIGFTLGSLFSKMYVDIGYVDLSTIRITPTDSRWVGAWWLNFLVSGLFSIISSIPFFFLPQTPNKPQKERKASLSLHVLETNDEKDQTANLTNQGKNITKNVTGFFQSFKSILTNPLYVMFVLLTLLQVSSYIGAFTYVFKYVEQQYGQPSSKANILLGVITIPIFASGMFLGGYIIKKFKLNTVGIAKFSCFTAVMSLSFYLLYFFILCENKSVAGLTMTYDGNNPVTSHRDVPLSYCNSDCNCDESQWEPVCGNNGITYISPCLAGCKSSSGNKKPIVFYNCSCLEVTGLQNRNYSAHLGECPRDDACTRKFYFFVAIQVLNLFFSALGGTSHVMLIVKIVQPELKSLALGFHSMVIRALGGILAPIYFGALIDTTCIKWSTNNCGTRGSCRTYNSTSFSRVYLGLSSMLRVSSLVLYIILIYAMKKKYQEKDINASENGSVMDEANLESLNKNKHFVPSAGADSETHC

[8] = AUC (0 to infinity) in Beagle dog at 2 mg/kg, po by LC-MS/MS analysis; assay type: ADME, organism-based, Canis lupus familiaris; parameters: route oral, time infinity, dose 2 mg/kg; details: in vivo
In short: (§2)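 Three Beagle dogs; iv dose 1 mg/kg in 25% DMA in water; oral dose 2 mg/kg in 0.5% CMC-Na. Plasma drug concentrations are measured by LC–MS/MS. Values are the mean of three dogs.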

[9] = AUC (0 to infinity) in Beagle dog at 1 mg/kg, iv by LC-MS/MS analysis; assay type: ADME, organism-based, Canis lupus familiaris; parameters: time infinity, route intravenous, dose 1 mg/kg; details: in vivo; in short: as §2
[10] = AUC (0 to infinity) in Sprague-Dawley rat at 2 mg/kg, iv by LC-MS/MS analysis; assay type: ADME, organism-based; parameters: time infinity, route intravenous, dose 2 mg/kg; details: in vivo
In short: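 Sprague-Dawley rats (n=3) get 2 mg/kg iv formulated in 38% DMA in water. Plasma is protein-precipitated and quantified by LC–MS/MS (C18, acetonitrile/0.1% formic acid gradient). Parameters are means of the three rats.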

[11] = Clearance in ICR mouse at 1 mg/kg, iv by LC-MS/MS analysis; assay type: ADME, organism-based; details: in vivo
In short: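 Male/female unspecified ICR mice, n=3 per route. Intravenous 1 mg/kg in 5% DMA in water; oral 10 mg/kg in 0.5% MC. Plasma is processed by protein precipitation and analysed by LC–MS/MS using an acetonitrile/0.1% formic acid gradient. Values are means of the three animals.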

[12] = Apparent permeability from apical to basolateral side in human Caco-2 cells; assay type: ADME, cell-based
[13] = Clearance in rat liver microsomes; assay type: ADME, Microsome
Cytochrome P450 3A4 = Cytochrome P450 3A4 (Homo sapiens, UniProt P08684); experiment: Inhibition of CYP3A4 (unknown origin); assay type: ADME
Cytochrome P450 3A4, sequence (P08684 whole entry): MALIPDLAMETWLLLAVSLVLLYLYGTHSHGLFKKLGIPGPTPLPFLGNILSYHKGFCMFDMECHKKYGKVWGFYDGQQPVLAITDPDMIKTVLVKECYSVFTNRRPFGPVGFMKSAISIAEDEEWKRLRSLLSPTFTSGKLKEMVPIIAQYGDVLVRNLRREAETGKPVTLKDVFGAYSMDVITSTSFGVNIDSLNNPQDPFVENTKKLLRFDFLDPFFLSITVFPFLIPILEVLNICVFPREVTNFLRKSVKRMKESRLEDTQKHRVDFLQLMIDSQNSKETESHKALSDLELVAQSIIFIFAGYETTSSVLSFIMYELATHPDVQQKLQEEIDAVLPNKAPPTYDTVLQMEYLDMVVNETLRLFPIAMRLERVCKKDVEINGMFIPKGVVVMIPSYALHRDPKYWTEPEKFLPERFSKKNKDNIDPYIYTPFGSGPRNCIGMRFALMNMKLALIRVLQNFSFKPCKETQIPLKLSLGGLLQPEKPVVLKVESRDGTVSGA

[14] = Clearance in mouse liver microsomes; assay type: ADME, Microsome; details: read-out: CLH
[15] = Inhibition of PARylation in PBMC in patient with ovarian cancer at >= 10 mg BID during phase I study; assay type: functional, Homo sapiens; details: dose mg >=10

In the case of `C[C@]12CCCN1CC1=NNC(=O)c3cc(F)cc4[nH]c2c1c34` [PAMIPARIB], the BPR [1] is reported as 19.1%, the TGI (MDA-MB-436) is reported as “Dose-dependent effect” and the concentration at 4 h [2] is reported as 0.707 µg/mL. For the same molecule, the concentration at 2 h [3] was 1.33 µg/mL, the IC50 [4] was 19.4 µM and the IC50 [5] was 47.8 µM. The “inhibition (INH)” value [6] was “Not Active”, the IC50 [7] was 19.4 µM and the AUC(0-inf) [8] was 1.6 µg·h/mL. The AUC(0-inf) [9] was 1.08 µg·h/mL, the AUC(0-inf) [10] was 1.48 µg·h/mL and the CL [11] was 1.79 L/h/kg. The Papp A→B [12] was 303 nm/s, the microsomal CLint [13] was 7.2 µL/min/mg and the IC50 (Cytochrome P450 3A4) was over 10 µM. For the same molecule, the CLint scaled [14] was 0.774 L/h/kg and the “inhibition (INH)” value [15] was over 80%.
